The term Ki denotes a measure of affinity in units of concentration, obtained from inhibition or displacement. High values mean a looser hold on the target, low ones a stronger hold on the target. Broadly, the inhibition in vivo is the relative decrease from the control value, in per cent. In general, half-life refers to the time needed for the level to fall by half in the phase considered. A low value points to rapid decline. As usually defined, the inhibition is the relative decrease from the control value, in per cent. The low end stands for a response near the control, the high end for a response far below the control.

Activity calls are given as the source filed them.

Data set [1] is described as follows: Inhibition of HNE-induced pulmonary hemorrhage when the compound was administered before 30 or 45 min at the dose of 50 mg/kg; not orally active. Type of data set: functional, organism-based. The arrangement: dose 50 mg/kg.
In data set [2] the target is T1, Neutrophil elastase (Homo sapiens, UniProt P08246).
T1 sequence (P08246 whole entry): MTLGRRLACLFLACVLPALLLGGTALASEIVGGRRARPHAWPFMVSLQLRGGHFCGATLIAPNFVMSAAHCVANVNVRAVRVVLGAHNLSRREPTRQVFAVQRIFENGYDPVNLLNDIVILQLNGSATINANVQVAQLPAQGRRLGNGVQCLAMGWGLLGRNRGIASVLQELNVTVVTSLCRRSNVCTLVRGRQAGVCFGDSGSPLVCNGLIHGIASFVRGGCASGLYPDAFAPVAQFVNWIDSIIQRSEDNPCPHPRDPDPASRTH
Briefly: In vitro inhibitory activity against human neutrophil elastase was determined at a dose of 45 mg/kg. The format is organism-based. Details: dose 45 mg/kg.

Data set [3] has as its system Rattus norvegicus. Description: In vivo inhibitory activity against HNE-induced pulmonary hemorrhage was determined in rats after oral administration of 45 mg/kg. Type of data set: functional. In a few lines:
(§1)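 Rats were dosed orally 45 min before intratracheal instillation of 100 μg HNE. After 1 h, lungs were lavaged with saline, and BAL hemoglobin was measured spectrophotometrically (536–546 nm) against a Hgb standard curve. Percent inhibition was calculated versus vehicle-treated controls, 5–10 rats per group, as mean ± SEM, with one-way ANOVA and Dunnett's test (p ≤ 0.05).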

Data set [4] is described as follows: Half life determined from epimerization data at 37 degree C in human blood serum 3. The format is ADME, organism-based, Plasma. In a few lines: (§2)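 The L-L-L or L-L-D diastereomer was held at 37 °C in human blood serum (three individual donors) or human plasma, with a sealed D2O capillary inserted into the NMR tube for lock. Epimerization was followed by 19F NMR spectra, and the half-life was taken from these spectra.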

Data set [5] is described as follows: Half life determined from epimerization data at 37 degree C in human blood plasma. Type of data set: ADME, organism-based. In a few lines:
as §2

Data set [6] in a line: Half life determined from epimerization data at 25 degree C in Tween 20 (81 mM). To be noted: Tween 20 solution (81 mM).
Data set [7] concerns the target Pepsin A (Sus scrofa) (UniProt P00791). Description: Tested for the ability to inhibit pepsin at 0.2 mM.
For data set [8], the target named is Prothrombin (Bos taurus) (UniProt P00735). Briefly: Tested for the ability to inhibit bovine thrombin at 0.5 mM.
Data set [9] in a line: Inhibition of HNE-induced pulmonary hemorrhage when the compound was administered before 30 or 45 min at the dose of 50 mg/kg; orally active. Type of data set: functional, organism-based. Details: dose 50 mg/kg.
In data set [10] the test system is Cricetinae gen. sp. Briefly: In vivo inhibitory activity against HNE-induced pulmonary hemorrhage was determined in hamsters after oral administration of 25 mg/kg. Type of data set: functional. In a few lines:
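Hamsters were dosed orally 30 min (one case 15 min) before intratracheal instillation of 20 or 10 μg HNE. After 1 h, lungs were lavaged with saline, and BAL hemoglobin was read at 536–546 nm against a Hgb standard curve. Inhibition was calculated versus vehicle controls, 6–19 hamsters per group, as mean ± SEM, with ANOVA and Dunnett's test (p ≤ 0.05).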

Data set [11] addresses T2, Cathepsin G (Homo sapiens) (UniProt P08311).
T2 sequence (whole entry): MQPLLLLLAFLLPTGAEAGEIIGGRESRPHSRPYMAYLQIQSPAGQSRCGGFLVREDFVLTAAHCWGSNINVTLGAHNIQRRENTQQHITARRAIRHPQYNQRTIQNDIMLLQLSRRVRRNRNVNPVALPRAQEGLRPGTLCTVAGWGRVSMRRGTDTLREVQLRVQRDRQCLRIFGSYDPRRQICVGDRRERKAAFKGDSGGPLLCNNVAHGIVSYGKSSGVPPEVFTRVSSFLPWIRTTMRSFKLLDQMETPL
Description: Tested for the ability to inhibit human neutrophil cathepsin G at 0.5 mM.

Data set [12] addresses Cathepsin B (Bos taurus) (UniProt P07688). Description: Tested for the ability to inhibit bovine liver cathepsin B at 0.5 mM.
Data set [13] is described as follows: Half life determined from epimerization data at 25 degree C in buffered saline.
The target in data set [14] is T3, Neprilysin (Rattus norvegicus) (UniProt P07861).
T3 sequence (whole entry): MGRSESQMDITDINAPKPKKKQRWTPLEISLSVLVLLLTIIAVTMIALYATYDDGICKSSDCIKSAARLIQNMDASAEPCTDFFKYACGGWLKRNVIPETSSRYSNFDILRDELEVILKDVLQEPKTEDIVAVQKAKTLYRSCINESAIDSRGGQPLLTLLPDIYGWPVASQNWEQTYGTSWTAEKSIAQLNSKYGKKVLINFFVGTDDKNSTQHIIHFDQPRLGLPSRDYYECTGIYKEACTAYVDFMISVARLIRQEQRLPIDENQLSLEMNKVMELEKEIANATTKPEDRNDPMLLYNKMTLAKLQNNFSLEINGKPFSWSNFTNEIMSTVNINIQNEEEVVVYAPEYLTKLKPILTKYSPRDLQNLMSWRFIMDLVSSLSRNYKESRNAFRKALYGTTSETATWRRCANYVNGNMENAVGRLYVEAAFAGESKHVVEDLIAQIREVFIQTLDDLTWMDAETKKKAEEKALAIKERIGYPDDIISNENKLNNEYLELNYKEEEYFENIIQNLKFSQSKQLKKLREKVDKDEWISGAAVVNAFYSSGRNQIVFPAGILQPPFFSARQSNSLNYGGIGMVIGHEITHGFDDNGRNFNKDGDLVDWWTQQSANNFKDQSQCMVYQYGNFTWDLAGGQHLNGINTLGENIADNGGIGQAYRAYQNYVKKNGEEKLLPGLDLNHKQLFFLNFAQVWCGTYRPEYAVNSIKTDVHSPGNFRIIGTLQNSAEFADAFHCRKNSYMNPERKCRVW
Description: Tested for the ability to inhibit rat kidney enkephalinase at 0.5 mM.

Data set [15] has as its target T1, Neutrophil elastase. Description: In vitro inhibitory activity against human neutrophil elastase […]. Details: dose 50 mg/kg.
The nature of data set [16]: Half life determined from epimerization data at 37 degree C in human blood serum 2. Type of data set: ADME, organism-based, Plasma. In a few lines: as §2
Data set [17] concerns Rattus norvegicus. Briefly: In vivo inhibitory activity against HNE-induced pulmonary hemorrhage was determined in rats after oral administration of 50 mg/kg. The format is functional. In a few lines:
as §1

Data set [18] can be described thus: Inhibition of HNE-induced pulmonary hemorrhage when the compound was administered before 30 or 45 min at the dose of 50 mg/kg; Not orally active. The format is functional, organism-based. The arrangement: dose 50 mg/kg.
In data set [19] the target is T1, Neutrophil elastase. Briefly: In vitro inhibitory activity against human neutrophil elastase. In short, it runs like this: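 HNE was partially purified from human purulent sputum and assayed with MeO-Suc-Ala-Ala-Pro-Val-p-nitroanilide; the assay contained 10% v/v DMSO. Ki was found either from a double-reciprocal plot (four substrate × three inhibitor concentrations) or, assuming competitive inhibition, from three inhibitor concentrations at 0.2 mM substrate (≈Km) using v0/vi = 1 + [I]/Ki,app and Ki = Ki,app/(1 + [S]/Km). Inhibitor was 5–100-fold over enzyme, with no hydration correction.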

Data set [20] concerns the target T1, Neutrophil elastase. Description: In vitro inhibitory activity against human neutrophil elastase was determined at a dose of 25 mg/kg. Type of data set: organism-based. Details: dose 25 mg/kg.
The subject of data set [21] is Rattus norvegicus. Briefly: In vivo inhibitory activity against HNE-induced pulmonary hemorrhage was determined in rats after oral administration of 25 mg/kg. Type of data set: functional. In a few lines:
as §1

Data set [22] deals with Rattus norvegicus. Description: In vivo inhibitory activity against HNE-induced pulmonary hemorrhage was determined in rats after oral administration of 100 mg/kg. The format is functional. In short, it runs like this: as §1
Data set [23] addresses T1, Neutrophil elastase. Briefly: In vitro inhibitory activity against human neutrophil elastase was determined at a dose of 100 mg/kg. Type of data set: organism-based. Details: dose 100 mg/kg.

Sequence of Pepsin A (Sus scrofa) (P00791 60-385 limits assumed): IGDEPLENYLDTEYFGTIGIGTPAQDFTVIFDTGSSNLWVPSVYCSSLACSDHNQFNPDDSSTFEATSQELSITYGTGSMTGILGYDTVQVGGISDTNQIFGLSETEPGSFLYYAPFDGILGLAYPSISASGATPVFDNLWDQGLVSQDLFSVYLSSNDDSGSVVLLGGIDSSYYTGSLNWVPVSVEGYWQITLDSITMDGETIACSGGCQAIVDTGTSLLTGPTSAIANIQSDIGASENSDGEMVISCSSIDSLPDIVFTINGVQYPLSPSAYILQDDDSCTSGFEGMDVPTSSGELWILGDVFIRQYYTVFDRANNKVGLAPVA

Take `CC(C)[C@H](NC(=O)c1ccco1)C(=O)N1CCC[C@H]1C(=O)N[C@H](C(=O)C(F)(F)C(F)(F)F)C(C)C`: in data set [1], the Oral activity entry was “inactive”. Also, in data set [2], the inhibition constant (Ki) amounted to 190 nM. In addition, in [3], the inhibition in vivo at 45 mg/kg stood at 44%.
Turning to `CC(C)C(NC(=O)[C@@H]1CCCN1C(=O)[C@@H](NC(=O)c1ccc(C(=O)N2CCOCC2)cc1)C(C)C)C(=O)C(F)(F)C(F)(F)F` (some centres undefined), the half-life in data set [4] is 30 min; in [5] it was 30 min; in data set [6], 70 min; in data set [13] it was over 200 h; in [16], 30 min. The inhibition in data set [7] was 40%; in data set [8], under 5%; in data set [11], 15%; in [12], under 5%; in [14], under 5%. Moreover, the Oral activity entry in data set [9] is “Active”. The inhibition in vivo at 25 mg/kg in data set [10] was 74%. Moreover, the Ki in data set [15] is 25 nM. Besides, the inhibition in vivo at 50 mg/kg in data set [17] was determined as 69%.
Regarding `CC(C)C(NC(=O)[C@@H]1CCCN1C(=O)[C@@H](NC(=O)c1ccc(NC(=O)N2CCOCC2)cc1)C(C)C)C(=O)C(F)(F)C(F)(F)F` (some centres undefined), the Oral activity result in [18] was “inactive”. The compound further had an inhibitory constant (Ki) in data set [15] of 43 nM. Also, the inhibition in vivo at 50 mg/kg in data set [17] came out at 26%.
Take `CC(C)[C@H](NC(=O)N(C)C)C(=O)N1CCC[C@H]1C(=O)N[C@H](C(=O)C(F)(F)C(F)(F)F)C(C)C`: the inhibition constant (Ki) in data set [19] is 261 nM. Moreover, the Oral activity entry in [9] is “Active”. Moreover, in data set [17], the inhibition in vivo at 50 mg/kg amounted to 70%.
In [20], `CC(C)C(NC(=O)[C@@H]1CCCN1C(=O)[C@@H](NC(=O)CC(=O)N1CCOCC1)C(C)C)C(=O)C(F)(F)C(F)(F)F` (some centres undefined) gave a Ki of 70 nM. The inhibition in vivo at 25 mg/kg in [21] was 41%.
Turning to `CC(C)C(NC(=O)[C@@H]1CCCN1C(=O)[C@@H](NC(=O)c1ccc(C(=O)NS(=O)(=O)c2ccc(Cl)cc2)cc1)C(C)C)C(=O)C(F)(F)C(F)(F)F` (some centres undefined), in data set [18], the Oral activity entry was “inactive”. Also, the inhibition in vivo at 100 mg/kg in [22] is -30%. For the same compound, in data set [23], the Ki amounted to 7 nM.
Consider `CC(C)C(NC(=O)[C@@H]1CCCN1C(=O)[C@@H](NC(=O)c1ccc(C(=O)O)cc1)C(C)C)C(=O)C(F)(F)C(F)(F)F` (some centres undefined), for which, in data set [18], the Oral activity result was “inactive”. Also, in data set [10], the inhibition in vivo at 25 mg/kg was -3%.
Consider `CC(C)C(NC(=O)[C@@H]1CCCN1C(=O)[C@@H](NC(=O)CCc1cccnc1)C(C)C)C(=O)C(F)(F)C(F)(F)F` (some centres undefined), for which the Oral activity entry in data set [9] is “Active”. Besides, the inhibition in vivo at 25 mg/kg in data set [10] is 67%.
Regarding `CC(C)[C@H](NC(=O)CN1CCOCC1)C(=O)N1CCC[C@H]1C(=O)N[C@H](C(=O)C(F)(F)C(F)(F)F)C(C)C`, in [9], the Oral activity entry was “Active”. Also, the affinity in data set [15] corresponds to a Ki of 60 nM. In addition, the inhibition in vivo at 50 mg/kg in data set [17] was 77%.
`CC(C)C(NC(=O)[C@@H]1CCCN1C(=O)[C@@H](NC(=O)N1CCOCC1)C(C)C)C(=O)C(F)(F)C(F)(F)F` (some centres undefined): the Oral activity result in [9] was “Active”. Also, the inhibition in vivo at 25 mg/kg in data set [10] came to 69%. Moreover, affinity in [15] was put at a Ki of 170 nM. In addition, the inhibition in vivo at 50 mg/kg in data set [17] was 69%.
In the case of `CC(C)C(NC(=O)[C@@H]1CCCN1C(=O)[C@@H](NC(=O)C(C(=O)N1CCOCC1)C(C)C)C(C)C)C(=O)C(F)(F)C(F)(F)F` (some centres undefined), the Oral activity result in data set [9] is “Active”. In data set [10], the inhibition in vivo at 25 mg/kg stood at 70%.
Regarding `CC(C)C(NC(=O)[C@@H]1CCCN1C(=O)[C@@H](NC(=O)c1ccc(S(=O)(=O)N2CCOCC2)cc1)C(C)C)C(=O)C(F)(F)C(F)(F)F` (some centres undefined), the Oral activity result in [18] was “inactive”. Besides, the inhibition in vivo at 25 mg/kg in [10] worked out at 30%.
Turning to `CC(C)C(NC(=O)[C@@H]1CCCN1C(=O)[C@@H](NC(=O)c1ccc(C(=O)N2CCOCC2)nc1)C(C)C)C(=O)C(F)(F)C(F)(F)F` (some centres undefined), the inhibition in vivo at 25 mg/kg in data set [10] amounted to 61%.
For the compound `CC(C)C(NC(=O)[C@@H]1CCCN1C(=O)[C@@H](NC(=O)C1CCOCC1)C(C)C)C(=O)C(F)(F)C(F)(F)F` (some centres undefined), the Oral activity result in data set [9] is “Active”. This compound registered an inhibition constant (Ki) in data set [15] of 59 nM. In addition, in data set [17], the inhibition in vivo at 50 mg/kg amounted to 71%.
`CC(C)C(NC(=O)[C@@H]1CCCN1C(=O)[C@@H](NC(=O)c1ccc(C(=O)N2CCN(C(=O)N3CCOCC3)CC2)cc1)C(C)C)C(=O)C(F)(F)C(F)(F)F` (some centres undefined): the Oral activity result in [18] was “inactive”. Further, the inhibition in vivo at 25 mg/kg in [10] stood at 31%.

(Values after ChEMBL document CHEMBL1127308, “Inhibition of human neutrophil elastase with peptidyl electrophilic ketones. 2. Orally active PG-Val-Pro-Val pentafluoroethyl ketones” (J Med Chem, 1994).)
